Measured values from ChEMBL document CHEMBL1671684, “In vitro resistance profile of the hepatitis C virus NS3/4A protease inhibitor TMC435” (Antimicrob Agents Chemother, 2010).
pEC50: −log10 of the molar value.

Assays:
[1] = test system: Hepatitis C virus; test: Antiviral activity against Hepatitis C virus subtype 1b expressing NS3 V36A mutant infected in HuH7 cells after 48 hrs by luciferase reporter assay; format: functional, organism-based, Hepacivirus hominis; settings: genotype 1b, Huh-7, 48 h
How it was run: (§1)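 Genotype 1b con1 subgenomic bicistronic replicon (clone ET) with luciferase reporter and adaptive mutations E1202G, T1280I, K1846T, carrying site-directed NS3 single or double mutations. 10 μg wild-type or mutant replicon RNA electroporated into Huh7-lunet cells, seeded 4,000 cells/well over a nine-point inhibitor dilution series, 48 h at 37°C, 5% CO2, then luminescence read. EC50 taken as median of individual experiments; fold change relative to parental replicon EC50.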

[2] = test system: Hepatitis C virus; test: Antiviral activity against Hepatitis C virus subtype 1b expressing NS3 F43I mutant infected in HuH7 cells after 48 hrs by luciferase reporter assay; format: functional, organism-based, Hepacivirus hominis; settings: genotype 1b, Huh-7, 48 h; how it was run: as §1
[3] = test system: Hepatitis C virus; test: Antiviral activity against Hepatitis C virus subtype 1b expressing NS3 F43V mutant infected in HuH7 cells after 48 hrs by luciferase reporter assay; format: functional, organism-based, Hepacivirus hominis; settings: genotype 1b, Huh-7, 48 h; how it was run: as §1
[4] = test system: Hepatitis C virus; test: Antiviral activity against Hepatitis C virus subtype 1b expressing NS3 T54A mutant infected in HuH7 cells after 48 hrs by luciferase reporter assay; format: functional, organism-based, Hepacivirus hominis; settings: genotype 1b, Huh-7, 48 h; how it was run: as §1
[5] = test system: Hepatitis C virus; test: Antiviral activity against Hepatitis C virus subtype 1b expressing NS3 T54S mutant infected in HuH7 cells after 48 hrs by luciferase reporter assay; format: functional, organism-based, Hepacivirus hominis; settings: genotype 1b, Huh-7, 48 h; how it was run: as §1
[6] = test system: Hepatitis C virus; test: Antiviral activity against Hepatitis C virus subtype 1b expressing NS3 Q80R mutant infected in HuH7 cells after 48 hrs by luciferase reporter assay; format: functional, organism-based, Hepacivirus hominis; settings: genotype 1b, Huh-7, 48 h; how it was run: as §1
[7] = test system: Hepatitis C virus; test: Antiviral activity against Hepatitis C virus subtype 1b expressing NS3 Q80H mutant infected in HuH7 cells after 48 hrs by luciferase reporter assay; format: functional, organism-based, Hepacivirus hominis; settings: genotype 1b, Huh-7, 48 h; how it was run: as §1
[8] = test system: Hepatitis C virus; test: Antiviral activity against Hepatitis C virus subtype 1b expressing NS3 Q80K mutant infected in HuH7 cells after 48 hrs by luciferase reporter assay; format: functional, organism-based, Hepacivirus hominis; settings: genotype 1b, Huh-7, 48 h; how it was run: as §1
[9] = test system: Hepatitis C virus; test: Antiviral activity against Hepatitis C virus subtype 1b expressing NS3 R155I mutant infected in HuH7 cells after 48 hrs by luciferase reporter assay; format: functional, organism-based, Hepacivirus hominis; settings: genotype 1b, Huh-7, 48 h; how it was run: as §1
[10] = test system: Hepatitis C virus; test: Antiviral activity against Hepatitis C virus subtype 1b expressing NS3 R155Q mutant infected in HuH7 cells after 48 hrs by luciferase reporter assay; format: functional, organism-based, Hepacivirus hominis; settings: genotype 1b, Huh-7, 48 h; how it was run: as §1
[11] = test system: Hepatitis C virus; test: Antiviral activity against Hepatitis C virus subtype 1b expressing NS3 A156G mutant infected in HuH7 cells after 48 hrs by luciferase reporter assay; format: functional, organism-based, Hepacivirus hominis; settings: genotype 1b, Huh-7, 48 h; how it was run: as §1
[12] = test system: Hepatitis C virus; test: Antiviral activity against Hepatitis C virus subtype 1b expressing NS3 D168G mutant infected in HuH7 cells after 48 hrs by luciferase reporter assay; format: functional, organism-based, Hepacivirus hominis; settings: genotype 1b, Huh-7, 48 h; how it was run: as §1
[13] = test system: Hepatitis C virus; test: Antiviral activity against Hepatitis C virus subtype 1b expressing NS3 D168Y mutant infected in HuH7 cells after 48 hrs by luciferase reporter assay; format: functional, organism-based, Hepacivirus hominis; settings: genotype 1b, Huh-7, 48 h; how it was run: as §1
[14] = test system: Hepatitis C virus; test: Antiviral activity against Hepatitis C virus subtype 1b expressing NS3 V170T mutant infected in HuH7 cells after 48 hrs by luciferase reporter assay; format: functional, organism-based, Hepacivirus hominis; settings: genotype 1b, Huh-7, 48 h; how it was run: as §1
[15] = test system: Hepatitis C virus; test: Antiviral activity against Hepatitis C virus subtype 1b expressing NS3 F43S and D168E mutant infected in HuH7 cells after 48 hrs by luciferase reporter assay; format: functional, organism-based, Hepacivirus hominis; settings: genotype 1b, Huh-7, 48 h; how it was run: as §1
[16] = test system: Hepatitis C virus; test: Antiviral activity against Hepatitis C virus subtype 1b expressing NS3 Q80R and D168A mutant infected in HuH7 cells after 48 hrs by luciferase reporter assay; format: functional, organism-based, Hepacivirus hominis; settings: genotype 1b, Huh-7, 48 h; how it was run: as §1
[17] = test system: Hepatitis C virus; test: Ratio of EC50 for Hepatitis C virus subtype 1b expressing NS3 F43I mutant to EC50 for Hepatitis C virus subtype 1b expressing WT NS3 infected in HuH7 cells after 48 hrs by luciferase reporter assay; format: functional, Hepacivirus hominis, genotype 1b, Huh-7
How it was run: (§2)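 Transient replicon assay: site-directed single or multiple NS3 mutations engineered into genotype 1b (con1, clone ET) subgenomic bicistronic replicon with luciferase reporter and adaptive mutations E1202G, T1280I, K1846T. Huh7-lunet cells electroporated with 10 μg wild-type or mutant replicon RNA, seeded 4,000 cells/well with nine-point inhibitor dilution; 48 h, 37°C, 5% CO2; luminescence read-out. EC50 as median of individual experiments; fold change versus parental replicon EC50.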

[18] = test system: Hepatitis C virus; test: Ratio of EC50 for Hepatitis C virus subtype 1b expressing NS3 F43V mutant to EC50 for Hepatitis C virus subtype 1b expressing WT NS3 infected in HuH7 cells after 48 hrs by luciferase reporter assay; format: functional, Hepacivirus hominis, genotype 1b, Huh-7; how it was run: as §2
[19] = test system: Hepatitis C virus; test: Ratio of EC50 for Hepatitis C virus subtype 1b expressing NS3 T54S mutant to EC50 for Hepatitis C virus subtype 1b expressing WT NS3 infected in HuH7 cells after 48 hrs by luciferase reporter assay; format: functional, Hepacivirus hominis, genotype 1b, Huh-7; how it was run: as §2
[20] = test system: Hepatitis C virus; test: Ratio of EC50 for Hepatitis C virus subtype 1b expressing NS3 Q80K mutant to EC50 for Hepatitis C virus subtype 1b expressing WT NS3 infected in HuH7 cells after 48 hrs by luciferase reporter assay; format: functional, Hepacivirus hominis, genotype 1b, Huh-7; how it was run: as §2
[21] = test system: Hepatitis C virus; test: Ratio of EC50 for Hepatitis C virus subtype 1b expressing NS3 R155K mutant to EC50 for Hepatitis C virus subtype 1b expressing WT NS3 infected in HuH7 cells after 48 hrs by luciferase reporter assay; format: functional, Hepacivirus hominis, genotype 1b, Huh-7; how it was run: as §2
[22] = test system: Hepatitis C virus; test: Ratio of EC50 for Hepatitis C virus subtype 1b expressing NS3 A156G mutant to EC50 for Hepatitis C virus subtype 1b expressing WT NS3 infected in HuH7 cells after 48 hrs by luciferase reporter assay; format: functional, Hepacivirus hominis, genotype 1b, Huh-7; how it was run: as §1
[23] = test system: Hepatitis C virus; test: Ratio of EC50 for Hepatitis C virus subtype 1b expressing NS3 D168E mutant to EC50 for Hepatitis C virus subtype 1b expressing WT NS3 infected in HuH7 cells after 48 hrs by luciferase reporter assay; format: functional, Hepacivirus hominis, genotype 1b, Huh-7; how it was run: as §2
[24] = test system: Hepatitis C virus; test: Ratio of EC50 for Hepatitis C virus subtype 1b expressing NS3 D168T mutant to EC50 for Hepatitis C virus subtype 1b expressing WT NS3 infected in HuH7 cells after 48 hrs by luciferase reporter assay; format: functional, Hepacivirus hominis, genotype 1b, Huh-7; how it was run: as §2
[25] = test system: Hepatitis C virus; test: Ratio of EC50 for Hepatitis C virus subtype 1b expressing NS3 D168Y mutant to EC50 for Hepatitis C virus subtype 1b expressing WT NS3 infected in HuH7 cells after 48 hrs by luciferase reporter assay; format: functional, Hepacivirus hominis, genotype 1b, Huh-7; how it was run: as §2
[26] = test system: Hepatitis C virus; test: Ratio of EC50 for Hepatitis C virus subtype 1b expressing NS3 D168H mutant to EC50 for Hepatitis C virus subtype 1b expressing WT NS3 infected in HuH7 cells after 48 hrs by luciferase reporter assay; format: functional, Hepacivirus hominis, genotype 1b, Huh-7; how it was run: as §2
[27] = test system: Hepatitis C virus; test: Ratio of EC50 for Hepatitis C virus subtype 1b expressing NS3 D168A mutant to EC50 for Hepatitis C virus subtype 1b expressing WT NS3 infected in HuH7 cells after 48 hrs by luciferase reporter assay; format: functional, Hepacivirus hominis, genotype 1b, Huh-7; how it was run: as §1
[28] = test system: Hepatitis C virus; test: Ratio of EC50 for Hepatitis C virus subtype 1b expressing NS3 D168V mutant to EC50 for Hepatitis C virus subtype 1b expressing WT NS3 infected in HuH7 cells after 48 hrs by luciferase reporter assay; format: functional, Hepacivirus hominis, genotype 1b, Huh-7; how it was run: as §2
[29] = test system: Hepatitis C virus; test: Ratio of EC50 for Hepatitis C virus subtype 1b expressing NS3 F43S and Q80R mutant to EC50 for Hepatitis C virus subtype 1b expressing WT NS3 infected in HuH7 cells after 48 hrs by luciferase reporter assay; format: functional, Hepacivirus hominis, genotype 1b, Huh-7; how it was run: as §2
[30] = test system: Hepatitis C virus; test: Ratio of EC50 for Hepatitis C virus subtype 1b expressing NS3 F43S and D168E mutant to EC50 for Hepatitis C virus subtype 1b expressing WT NS3 infected in HuH7 cells after 48 hrs by luciferase reporter assay; format: functional, Hepacivirus hominis, genotype 1b, Huh-7; how it was run: as §2
[31] = test system: Hepatitis C virus; test: Ratio of EC50 for Hepatitis C virus subtype 1b expressing NS3 Q80K and R155K mutant to EC50 for Hepatitis C virus subtype 1b expressing WT NS3 infected in HuH7 cells after 48 hrs by luciferase reporter assay; format: functional, Hepacivirus hominis, genotype 1b, Huh-7; how it was run: as §2

| SMILES | pEC50 [1] | pEC50 [2] | pEC50 [3] | pEC50 [4] | pEC50 [5] | pEC50 [6] | pEC50 [7] | pEC50 [8] | pEC50 [10] | pEC50 [11] | pEC50 [13] | Ratio EC50 [20] | Ratio EC50 [21] | Ratio EC50 [22] | Ratio EC50 [23] | Ratio EC50 [24] | Ratio EC50 [25] | Ratio EC50 [26] | Ratio EC50 [27] | Ratio EC50 [31] | other results |
| --- | --- | --- | --- | --- | --- | --- | --- | --- | --- | --- | --- | --- | --- | --- | --- | --- | --- | --- | --- | --- | --- |
| CC(C)(C)NC(=O)N[C@H](C(=O)N1C[C@H]2[C@@H]([C@H]1C(=O)NC(CC1CCC1)C(=O)C(N)=O)C2(C)C)C(C)(C)C (stereo partly drawn) [BOCEPREVIR] | 5.84 | 6.62 | 6.28 | 6.57 | 5.96 | 7.07 | 7.11 | 7.03 | 6.76 | 7.19 | 6.71 | 0.8 | 4.7 | 2.1 | 0.8 | 1.1 | 2.4 | 0.7 | 0.7 | 5.1 | pEC50 [9]: 5.27; pEC50 [12]: 7.20; pEC50 [14]: 6.68; pEC50 [15]: 6.38; pEC50 [16]: 6.95; Ratio EC50 [17]: 1.1; Ratio EC50 [18]: 2.4; Ratio EC50 [19]: 8.5; Ratio EC50 [28]: 0.5; Ratio EC50 [29]: 7.4; Ratio EC50 [30]: 3.2 |
| COc1ccc2c(O[C@@H]3C[C@H]4C(=O)N[C@]5(C(=O)O)C[C@H]5/C=C\CCCCC[C@H](NC(=O)OC5CCCC5)C(=O)N4C3)cc(-c3csc(NC(C)C)n3)nc2c1 [CILUPREVIR] | 9.00 | 9.40 | 9.40 | 9.15 | 9.05 | 8.85 | 8.92 | 9.00 | 6.61 | 7.66 | 5.68 | 0.9 | 496 | 12 | 65 | 844 | 2488 | 263 | 339 | 736 | pEC50 [9]: 7.54; pEC50 [12]: 7.46; pEC50 [14]: 8.32; pEC50 [15]: 8.24; pEC50 [16]: 5.98; Ratio EC50 [17]: 0.5; Ratio EC50 [18]: 0.5; Ratio EC50 [19]: 1.9; Ratio EC50 [28]: 3213; Ratio EC50 [29]: 0.6; Ratio EC50 [30]: 12 |
| COc1ccc2c(O[C@@H]3C[C@H]4C(=O)N[C@]5(C(=O)NS(=O)(=O)C6CC6)C[C@H]5/C=C\CCCCN(C)C(=O)[C@@H]4C3)cc(-c3nc(C(C)C)cs3)nc2c1C [SIMEPREVIR] | 7.47 | 6.25 | 6.20 | 8.23 | 8.27 | 7.31 | 7.39 | 7.21 | 7.68 | 6.69 | 5.20 | 7.7 | 30 | 16 | 40 | 308 | 666 | 368 | 594 | 364 | pEC50 [9]: 8.18; pEC50 [12]: 7.38; pEC50 [14]: 7.28; pEC50 [15]: 5.44; pEC50 [16]: 4.77; Ratio EC50 [17]: 89; Ratio EC50 [18]: 99; Ratio EC50 [19]: 1.2; Ratio EC50 [28]: 2591; Ratio EC50 [29]: 286; Ratio EC50 [30]: 694 |
| CCC[C@H](NC(=O)[C@@H]1[C@H]2CCC[C@H]2CN1C(=O)[C@@H](NC(=O)[C@@H](NC(=O)c1cnccn1)C1CCCCC1)C(C)(C)C)C(=O)C(=O)NC1CC1 [TELAPREVIR] |  |  |  | 5.81 |  | 6.67 |  | 6.83 | 6.24 | 7.24 | 6.73 | 0.5 | 10 | 0.6 | 0.6 | 1 | 1.2 | 0.7 | 0.4 | 4.6 |  |
